# LYP inh 2: LYP (human) phosphatase inhibition; Q9Y2R2; recombinant LYP catalytic domain, DiFMUP fluorescence; inhibition, % at 2 µM; 96,000 compounds, 0.21% hits; AID 640;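 active = inhibition at 2 µM at or above a set limit, the screen mean plus 3 SD, cut at about 24% in these data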;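 note: 0% = DMSO with enzyme and 100% = enzyme fully blocked by orthovanadate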
# PLAP act: human PLAP activation | P05187 | purified PLAP enzyme, luminescent substrate read-out; stronger effect = higher value | activation fold at 20 µM | 96,000 compounds, 1.2% hits | AID 696; in the data active = activation fold above about 2
# HIV Rev-RRE inh: disrupts HIV-1 Rev binding to RRE RNA; Rev peptide-RRE RNA binding, FRET; inhibition, % at 8 µM; 97,000 compounds, 0.79% hits; AID 704;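 active = inhibition above the screen-wide mean plus 3 SD, cut at about 35% in these data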;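 note: 0% = median DMSO wells and 100% = median Neomycin B control wells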
# Target sequence (P05866 whole entry, looked up): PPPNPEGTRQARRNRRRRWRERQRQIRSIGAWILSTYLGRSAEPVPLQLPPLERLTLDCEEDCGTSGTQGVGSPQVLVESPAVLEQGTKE
#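 Assay system: Rev peptide and RRE RNA, both fluorescently labelled; times: 5 min preincubation and 15 min binding, 25 °C; detection: FRET, ex 480 nm, em 540 and 671 nm; read-out basis: % inhibition from 671/540 nm acceptor-to-donor ratio, scaled between controls; benchmarks: DMSO low control, neomycin B high control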
# PLK1 kinase inh: PLK1 (human) kinase inhibition; inhibition, % at 10 µM; recombinant PLK1 kinase, TR-FRET peptide phosphorylation; AID 619; 97,000 compounds, 0.53% hits; P53350;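 active = inhibition of 50% or more in the single-concentration screen; inactive = inhibition below 50%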;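 note: 0% = DMSO max control and 100% = H-89 dihydrochloride min control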
# Target sequence (P53350 whole entry, looked up): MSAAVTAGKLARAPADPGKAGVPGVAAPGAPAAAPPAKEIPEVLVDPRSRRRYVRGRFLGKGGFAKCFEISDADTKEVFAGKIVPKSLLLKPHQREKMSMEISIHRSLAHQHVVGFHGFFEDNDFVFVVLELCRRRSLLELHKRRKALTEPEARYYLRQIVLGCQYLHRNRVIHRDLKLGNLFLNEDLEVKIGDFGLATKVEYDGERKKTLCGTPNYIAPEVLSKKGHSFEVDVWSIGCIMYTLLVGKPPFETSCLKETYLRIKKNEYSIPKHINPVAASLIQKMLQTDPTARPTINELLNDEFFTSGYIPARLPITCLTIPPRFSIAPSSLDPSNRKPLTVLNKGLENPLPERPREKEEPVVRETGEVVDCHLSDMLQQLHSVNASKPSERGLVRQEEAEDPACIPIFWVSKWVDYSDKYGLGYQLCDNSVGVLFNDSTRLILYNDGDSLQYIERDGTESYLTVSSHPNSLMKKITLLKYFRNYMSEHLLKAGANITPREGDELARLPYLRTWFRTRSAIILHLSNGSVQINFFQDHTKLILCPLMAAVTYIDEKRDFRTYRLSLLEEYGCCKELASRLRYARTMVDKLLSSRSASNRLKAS
# LYP act: increases human PTPN22 phosphatase activity; Q9Y2R2; recombinant LYP, DiFMUP fluorescence; 0 = plate median, 100 = signal doubled; activation, % at 2 µM; 96,000 compounds, 0.11% hits;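 active = activation at 2 µM above a set limit, the mean plus 5 SD, cut at about 37% in these data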
# PLK1 PBD inh: Plk1 (human) PBD binding inhibition. P53350. Plk1 PBD phosphopeptide binding, fluorescence polarization. inhibition, %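 (tested at about 20 µM)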. 97,000 compounds, 0.13% hits. AID 693; in the data active = inhibition above about 34%, passing the limit was not always enough
# An asterisk follows results filed as active; nt = no result given; [ ] = another dose, or the depositor's remark. Most compounds without a hit are left out; they make up all but 2.7% or so of the library.
SMILES,LYP inh 2,PLAP act,HIV Rev-RRE inh,PLK1 kinase inh,LYP act,PLK1 PBD inh
Cc1ccc(NC2=NC3(CCCCC3)N=C(N)N2)c(C)c1,-4.5,2.2*,-13.2,-11.8,1.3,-7.9
COc1ccccc1NC(=O)c1ccc(S(=O)(=O)N2CCCC2)cc1,-2.8,0.8,2.1,-10.8,-0.4,9.9
CN(C)S(=O)(=O)c1ccc(C(=O)N2CCC(c3nc4ccccc4o3)CC2)cc1,0.2,1.6,9.1,-5.3,3.0,-38.6
COc1ccc(CCNC(=O)CCN2C(=O)C(C)Oc3ccc(C)cc32)cc1OC (stereo not given),-10.0,1.3,6.0,-12.1,7.9,-12.8
COc1ccc(-n2c(NC(=O)c3ccc(Br)o3)c(C#N)c3nc4ccccc4nc32)cc1,13.0,1.3,32.9,-15.6,-10.0,-38.4
O=C(Nc1cccc2c1CCCC2)C1CCN(c2nnnn2-c2ccccc2)CC1,-6.0,1,2.3,-9.4,2.4,-32.1
O=C(N/N=C/c1ccc(-c2cccc(C(F)(F)F)c2)o1)c1ccccc1Br,-5.0,0.8,59.5*,-4.0,7.6,-18.6
Cc1ccc(-c2nc(CS(=O)CC(=O)NCCN3CCCC3)c(C)o2)cc1 (stereo not given),nt,1.5,2.2,62.5*,nt,0.0
Cc1ccc(CNCC2CCCO2)s1 (stereo not given),3.8,1,7.1,-2.3,-6.3,-10.3
CCOC(=O)CSc1nnc(NC(=O)c2cccc(S(=O)(=O)N3CCCCCC3)c2)s1,12.4,1.3,10.1,-10.5,-10.9,2.1
CCOC(=O)Cc1csc(NC(=O)c2sc3nc4c(C)cc(C)cc4cc3c2N)n1,6.8,1.3,107.5*[fluorescence artefact?],-18.9,-1.7,-47.9
COC(=O)c1cn(-c2ccccc2)nc1-c1ccncc1,-6.0,1,2.7,-6.0,3.3,3.2
O=C(OCC#CCSc1nnc(-c2ccncc2)o1)c1cccs1,-0.6,1,-7.7,54.2*,4.8,-11.2
Cc1cc(C)c2[nH]c(=O)c(C(c3nnnn3CC3CCCO3)N3CCC(C)CC3)cc2c1 (stereo not given),nt,1.6,nt,nt,nt,nt
N#Cc1c(N)sc2c1CCN(CCc1ccccc1)C2,-14.1,nt,65.2*,-3.3,14.6,-31.5
CCN(CC)c1ccc2c(c1)OC(N)=C(C#N)C2c1cccnc1 (stereo not given),-8.0,1,121.0*[fluorescence artefact?],-14.2,7.8,-64.7
O=C(CSc1nc2ccc(S(=O)(=O)N3CCOCC3)cc2[nH]1)N1CCOCC1,34.1*,1.1,2.7,-9.6,-36.4,-10.4
Oc1ccc(Cl)cc1-c1cc(-c2cccc(Br)c2)n[nH]1,-5.4,1.3,9.5,-3.3,7.2,4.0
N#C/C(C(=O)c1ccccc1)=C1/SC=C(N)N1c1ccccc1,-1.9,1,118.2*[fluorescence artefact?],-13.5,-3.4,-108.4
Cn1c(N2CCC(C(N)=O)CC2)nc2c1c(=O)n(Cc1ccc(Cl)cc1)c(=O)n2C,1.4,1.5,6.2,-11.7,-1.6,30.7
Cc1cc(NC(=O)CSc2nnc(Nc3ccccc3)s2)no1,-6.5,0.2,5.7,0.1,8.5,-6.4
C=CCc1ccc(OCC(O)COc2ccc(CC=C)cc2OC)c(OC)c1,-4.5,2*,2.7,-4.5,8.1,-16.2
CCCCSc1nc(NCc2ccco2)c2c3c(sc2n1)COC(C)(C)C3,-1.2,1,11.3,-3.9,-1.3,9.9
O=C(N/N=C/C=C/c1ccccc1)c1cc2c(ccc3ccccc32)o1,32.3*,1.1,-20.7,-8.2,-30.8,10.9
O=C(Cn1c2ccccc2c(=O)c2ccccc21)N/N=C/c1cc([N+](=O)[O-])ccc1N1CCCCCC1,27.5*,1,-20.4,-3.1,-25.1,17.3
SMILES,LYP inh 2,PLAP act,HIV Rev-RRE inh,PLK1 kinase inh,LYP act,PLK1 PBD inh
CCCn1c(Nc2ccccc2)nc2ccccc21,-6.8,1,4.8,-3.3,7.4,8.2
CCCSc1n[nH]c(NC(C)=O)n1,nt,1,4.3,69.3*,nt,6.7
CCOc1cc(CNc2ncnc3nc[nH]c23)ccc1OC,nt,2.2*,nt,nt,nt,nt
O=C(c1ncn[nH]1)N1CCN(c2nc(-c3ccccc3)cs2)CC1,-11.4,2.6*,-1.9,-8.7,7.9,-3.7
N#CC1=C(N)SC(N)=C(C#N)C1c1ccc(C(F)(F)F)cc1,9.1,1.1,41.8*,-11.4,-3.3,4.9
CCn1c(SC(C)C(=O)OC)nnc1-c1c[nH]c2ccccc12 (stereo not given),nt,1.1,3.0,64.5*,nt,5.8
O=C(Nc1nc(N2C(=O)c3ccccc3C2=O)n(-c2ccccc2)n1)c1ccc(F)cc1,-14.8,2.1*,7.2,-12.3,16.8,-18.5
Brc1ccc(-c2cn3nc4c(nc3n2)CCCC4)cc1,5.5,1.2,24.7,-2.5,-4.1,-18.4
CCCCOc1ccc(C(C)NC(=O)C2CCCN(S(=O)(=O)CC)C2)cc1 (stereo not given),-15.9,1.1,-1.9,-10.0,15.2,-15.2
COc1ccc(-n2c(SC)nnc2-c2c[nH]c3ccccc23)cc1,nt,0.8,6.0,54.8*,nt,-30.3
Cc1ccc(-n2nc3c4c(cccc4c2=O)-c2ccccc2-3)cc1,31.8*,0.8,6.6,-5.3,-28.5,17.2
Nc1c(C(=O)NCc2ccco2)c2nc3ccccc3nc2n1CCc1ccc(F)cc1,5.2,2*,29.2,36.2,-5.0,-32.9
COc1ccc(-c2[nH]ncc2Oc2ccccc2OC)c(O)c1,-4.8,2.5*,8.7,8.6,2.5,1.3
CC(C)=C1C2CCC1C(C(=O)NCc1ccccc1)C2C(=O)O (stereo not given),-5.3,0.9,6.2,-8.5,3.0,-27.6
Cc1ccsc1C(=O)NNC(=S)NCC(C)C,8.1,2.2*,10.7,-17.1,-5.3,10.5
CCOC(=O)C1CCN(C(=O)c2cc(S(=O)(=O)N3CCOCC3)c(Cl)cc2Cl)CC1,12.3,1.7,4.4,5.8,-12.8,-2.3
Cc1cccc(NC(=S)NNC(=O)c2sccc2C)c1,6.2,2.1*,3.1,-2.0,-3.5,-10.2
O=C(O)CCC(=O)c1ccc2c(c1)OCCO2,nt,1,5.6,65.6*,nt,-32.8
O=C(COc1ccc(Cl)cc1Cl)Nc1nc2n(n1)C(c1ccccc1)CC(=O)N2 (stereo not given),5.5,1.6,10.8,-2.8,-6.4,6.9
COc1ccc(-c2[nH]ncc2-c2cnn(-c3ccccc3)c2)c(O)c1,-19.9,2*,-1.4,0.8,17.3,-21.3
O=C(Nc1ncc2c(n1)-c1ccccc1CC2)c1ccc(F)cc1,nt,0.9,-1.4,-1.6,nt,30.3
CC1CCN(C(=O)C2CCN(S(=O)(=O)c3cnc[nH]3)CC2)CC1,-3.2,0.9,8.6,-9.1,2.6,2.6
CC(C)CNC(=S)NNC(=O)c1ccc(OC(F)F)cc1,-0.3,1.3,-0.2,-3.3,4.5,2.6
CCOC(=O)N1CCC(N2C(=O)c3cc(C(=O)NC4CCCCC4)ccc3C2O)CC1 (stereo not given),nt,1.5,5.7,60.8*,nt,1.6
Oc1c(C=Nc2cccc3cccnc23)sc2ccccc12,4.5,0.9,133.3*[fluorescence artefact?],-240.3,-3.7,-130.5
CC1C/C(=N/O)C(C)CN1 (stereo not given),-1.2,0.7,11.6,53.1*,3.7,-2.1
O=C(Nc1ccc(N2CCOCC2)c(Cl)c1)c1ccc(Br)o1,-9.7,1.1,-1.2,-7.7,4.2,-6.6
CSc1nc2n(n1)C(c1cc(Br)ccc1F)C(C(=O)N(C)C)=C(C)N2 (stereo not given),9.5,1.2,4.5,-3.0,-11.6,-17.3
C=CCN1C(=O)S/C(=C\c2ccc(N3CCOCC3)cc2C)C1=O,3.5,1,39.5*,-8.7,-0.6,-12.5
CSc1nc(N2CCOCC2)c2ccccc2n1,-3.3,0.9,9.4,-8.3,7.3,15.1

# High-throughput results from PubChem BioAssay.
